UPR CHOP act – activators of apoptotic CHOP UPR arm, primary screen, cell-based, CHO-CHOP luciferase reporter, luminescence, uHTS; UPR activation; percent of tunicamycin response over DMSO baseline; activation, % at 10 µM; actives 0.34% (n = 330,000); AID 449763, 2010;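 active means at 10 µM dose, activation of 40% or more, normalized to positive control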;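 further: 100% = tunicamycin at 10 µg/mL and 0% = DMSO alone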
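Test system: CHO CHOP reporter cells. Input: 500 CHO-CHOP cells per well. Medium: F12 with 10% FBS. Technique: luciferase luminescence. Measure: percent activation relative to tunicamycin control. Dosing: 10 µM compound, 0.5% DMSO. Timing: 16-18 h cell attachment, then 6 h compound exposure, 37 °C.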
TLR4 MyD88 comp – inhibitors of TLR4-MyD88 association in cells, primary screen, cell-based, HeLa CL3-4, BLA complementation, FRET ratio | HeLa CL3-4 TLR4/MyD88 BLA complementation | inhibition, % at 8.4 µM | actives 0.18% (n = 200,000); in the data active means inhibition above about 25%;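 further: 0% = vehicle and 100% = reference inhibitor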
CHOP inhibitor – inhibitors of CHOP promoter induction, primary screen, cell-based, unfolded protein response, luciferase reporter | CHO-K1 CHOP-promoter luciferase, tunicamycin-induced, 15-18 h | inhibition, % at 10 µM | actives 3.8% (n = 220,000);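 active means compounds that reduced the stress-induced luciferase reporter signal by more than about 70% of percent inhibition, limit read from the data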;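 further: 0% = tunicamycin plus vehicle and 100% = wells without tunicamycin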
TLR9-MyD88 inh – inhibitors of TLR9-MyD88 association in cells, primary screen, cell-based, CHO, BLA complementation, fluorescence. Toll-like receptor 9 (Homo sapiens) + Myeloid differentiation primary response protein …. CCF4 FRET ratio. inhibition, % at 4.98 µM. actives 0.21% (n = 340,000). AID 504734, 2011;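 active means inhibition above the mean over all tested compounds plus 3 SD, cut at about 21% in these data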;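 further: 0% = DMSO only wells and 100% = clavulanate BLA inhibitor control wells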
Target sequence (Q99836 whole entry, looked up): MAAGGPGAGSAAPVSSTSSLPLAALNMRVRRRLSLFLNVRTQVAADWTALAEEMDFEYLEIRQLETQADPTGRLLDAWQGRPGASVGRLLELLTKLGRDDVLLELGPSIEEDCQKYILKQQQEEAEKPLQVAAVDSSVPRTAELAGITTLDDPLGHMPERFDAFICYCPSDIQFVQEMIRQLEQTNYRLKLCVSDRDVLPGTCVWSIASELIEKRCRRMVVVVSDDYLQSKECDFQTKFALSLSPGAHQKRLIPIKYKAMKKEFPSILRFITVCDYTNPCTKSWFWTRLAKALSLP
Target sequence (Q9NR96 whole entry, looked up): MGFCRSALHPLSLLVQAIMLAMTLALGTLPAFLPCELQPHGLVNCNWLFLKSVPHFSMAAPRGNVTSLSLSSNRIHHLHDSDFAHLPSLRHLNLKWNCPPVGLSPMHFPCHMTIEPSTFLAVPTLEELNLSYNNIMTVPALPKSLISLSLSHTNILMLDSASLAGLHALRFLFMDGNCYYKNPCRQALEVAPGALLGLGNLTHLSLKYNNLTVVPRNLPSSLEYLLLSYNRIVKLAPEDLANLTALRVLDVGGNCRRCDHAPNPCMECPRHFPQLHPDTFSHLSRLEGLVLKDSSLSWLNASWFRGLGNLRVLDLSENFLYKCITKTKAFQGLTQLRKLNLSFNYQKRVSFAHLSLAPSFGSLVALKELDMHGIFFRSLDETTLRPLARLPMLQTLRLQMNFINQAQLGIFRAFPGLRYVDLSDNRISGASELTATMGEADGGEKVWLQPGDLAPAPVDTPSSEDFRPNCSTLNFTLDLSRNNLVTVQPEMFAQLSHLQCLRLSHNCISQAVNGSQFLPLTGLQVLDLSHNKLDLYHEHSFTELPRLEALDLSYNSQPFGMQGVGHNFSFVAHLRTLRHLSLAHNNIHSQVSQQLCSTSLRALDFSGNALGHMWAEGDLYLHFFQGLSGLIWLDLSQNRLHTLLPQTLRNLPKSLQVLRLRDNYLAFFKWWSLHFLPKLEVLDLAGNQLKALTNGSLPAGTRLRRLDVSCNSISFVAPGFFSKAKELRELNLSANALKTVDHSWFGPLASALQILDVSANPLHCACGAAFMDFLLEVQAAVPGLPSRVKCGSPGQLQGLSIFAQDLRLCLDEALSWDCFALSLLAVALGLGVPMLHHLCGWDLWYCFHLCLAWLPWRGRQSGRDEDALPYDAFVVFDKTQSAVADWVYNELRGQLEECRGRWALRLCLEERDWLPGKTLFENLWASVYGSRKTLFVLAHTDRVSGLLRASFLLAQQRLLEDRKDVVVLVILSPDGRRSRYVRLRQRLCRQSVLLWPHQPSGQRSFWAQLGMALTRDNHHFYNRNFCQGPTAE
UPR XBP1 act – activators of adaptive XBP1 UPR arm, primary screen, cell-based, CHO-XBP1 luciferase reporter, luminescence, uHTS; IRE1-XBP1 UPR activation; percent of tunicamycin response, DMSO as zero; AID 463104, 2010; activation, % at 20 µM; actives 0.33% (n = 330,000);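 active means versus positive control, 20 µM dose yields 30% or more activation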;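 further: 100% = tunicamycin at 10 µg/mL and 0% = DMSO only wells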
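Material – CHO cell line with stable XBP1 luciferase reporter · Buffer or medium – F12 plus 10% FBS · Compound – single point, 20 µM final compound, 1% DMSO · Schedule – 16-18 h cell attachment at 37 °C, then 6 h compound exposure · Signal – Steady-Glo luminescence read · Benchmarks – high control tunicamycin 10 µg/mL final, low control DMSO vehicle only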
NOD2-RIPK2 inh – NOD2-RIPK2 binding disruptors in cells, primary screen, fluorescence, CHO cells, BLA complementation | inhibition, % at 4.98 µM | CCF4 ratio | AID 624267, 2012 | actives 0.38% (n = 360,000); in the data active means inhibition above about 21%;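 further: 0% = vehicle only and 100% = reference blocker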
CHOP inh conf – retest of CHOP induction inhibitors, confirmation, cell-based. shares compounds with CHOP inhibitor. CHO-CHOP promoter luciferase reporter, tunicamycin-induced, luminescence. inhibition, % at 10 µM. actives 45% (n = 2,100);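 active means mean of three repeat readings of reporter signal inhibition above a set limit, cut at about 70% in these data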;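 further: 0% = tunicamycin plus vehicle and 100% = wells lacking tunicamycin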
An asterisk follows results filed as active; x = no result shown. Many of the other results were omitted from the sample, so hits are more common in it than they were.

SMILES	UPR CHOP act	TLR4 MyD88 comp	CHOP inhibitor	TLR9-MyD88 inh	UPR XBP1 act	NOD2-RIPK2 inh	CHOP inh conf
CC(=O)Nc1ccccc1/C=C/c1ccc2c(C)cc(C)c(O)c2n1	1	-6	97*	2	6	-8	24
CCOC(=O)c1c(C)[nH]c(C(=O)OC/C(O)=C(\C#N)c2nc3ccccc3[nH]2)c1C	0	-1	100*	8	-1	-5	-32
CCCNC(=O)C1(C)CCCN(C(=O)c2cc(C)nn2C(C)(C)C)C1 (configuration not stated)	x	x	x	x	x	-5	x
C#CCN(C[C@@H]1[C@@H](OC(=O)Nc2c(C)noc2C)[C@@H](OC(=O)Nc2c(C)noc2C)Cn2c(=O)n(CCCCCC)c(=O)n21)S(=O)(=O)c1ccc(C)cc1	x	x	x	-7	x	-5	x
COc1ccc(CN(C)C(=O)CCNS(=O)(=O)c2ccccc2)c(OC)c1	x	x	x	-1	x	5	x
FC(F)(F)c1cc(-c2cccs2)nc(N2CCOCC2)n1	1	-7	100*	-18	0	3	26
O=C1c2ccccc2C(c2nnnn2-c2ccc3c(c2)OCCO3)N1CCc1ccccc1F (configuration not stated)	x	x	x	x	x	-4	x
COc1ccc(C(C(=O)Nc2ccc3c(c2)OCCO3)n2c(=O)c(-c3ccco3)nc3ccccc32)cc1 (configuration not stated)	x	x	x	x	x	6	x
Cc1nn(-c2ccccc2)c(/N=C/c2ccc(O)cc2)c1-c1ccccc1	6	-8	104*	-9	4	-7	28
CCNC(=O)C1(C)CCN(C(=O)c2ccc(OC)cc2)C1 (configuration not stated)	x	x	x	x	x	6	x
CC(O)(c1cccc(F)c1)c1nc(-c2cccc3cccnc23)cs1 (configuration not stated)	x	x	x	x	x	-2	x
COc1coc(C(O)CN)cc1=O (configuration not stated)	1	19	-4	-1	-1	-7	x
COc1ccc(C(=O)NC(=S)NC(C)(C)C)cc1Br	2	-13	106*	2	3	-6	-16
O=C(COC(=O)Cc1ccc(Cl)cc1Cl)Nc1ccc(OC(F)F)cc1	0	-19	22	-8	0	-3	x
CC(C)C[C@H](NC(=O)c1nc[nH]c1C(=O)NCC(=O)OC(C)(C)C)C(=O)OCc1ccccc1	-2	x	101*	-8	1	-7	114*
CN(C)CCNC=C(C(=O)Nc1ccc(Cl)cc1Cl)C(=O)Nc1ccc(Cl)cc1Cl	6	-2	99*	-5	29	-4	26
Cc1nc2ccccn2c1C(=O)N=Nc1c(O)n(CCC(C)C)c2ccccc12	2	-7	101*	-3	6	3	105*
CC(C)C[C@H](NC(=O)c1[nH]cnc1C(=O)N[C@@H](C)C(=O)OC(C)(C)C)C(=O)OC(C)(C)C	1	x	104*	-4	-4	-4	134*
COc1cc(OC)c(OC)cc1/C=C(\C#N)C(=O)NCc1cccs1	0	x	x	-8	0	1	x
CCNC(=O)C1(C)CCCN(CC(=O)c2ccccc2OC)C1 (configuration not stated)	x	x	x	x	x	-3	x
NCCCNC(=O)c1cc2ccccc2[nH]1	-1	-9	107*	-4	-1	-10	11
CSc1nc2c(cnn2-c2ccc(C)c(C)c2)c(=O)[nH]1	0	-4	100*	-4	5	1	111*
CCCS(=O)(=O)NC(=O)C1(C)CCN(C(=O)c2c(C)noc2C)C1 (configuration not stated)	x	x	x	x	x	4	x
CCOC(=O)/C=C/C(=O)Nc1cccc([N+](=O)[O-])c1	1	14	48	5	-10	9	x
Cc1c(C(=O)N/N=C/c2ccc(Cl)cc2)[nH]c2ccc(Cl)cc12	1	2	98*	9	17	-4	19
SMILES	UPR CHOP act	TLR4 MyD88 comp	CHOP inhibitor	TLR9-MyD88 inh	UPR XBP1 act	NOD2-RIPK2 inh	CHOP inh conf
CCOC(=O)C(=O)N1CCC(C(=O)OC)CC1	-1	9	6	-3	-4	4	x
FC(F)(F)c1cccc(CN2CCC(c3cc(-c4cccs4)n[nH]3)CC2)c1	1	0	104*	8	-2	-1	94*
CCCc1ccc(Oc2c(-c3ccc(O)c(C)c3O)n[nH]c2C)cc1	2	-8	106*	2	5	-4	12
Cc1cc(C)c2ccc(=O)n(CC(=O)N/N=C/c3ccccc3Cl)c2n1	-1	x	27	-2	-1	-3	x
CC(C(Sc1ccccc1N)c1ccccc1)[N+](=O)[O-] (configuration not stated)	29	x	106*	-10	-3	-5	18
Cc1cccc(C)c1N(CC(O)Cn1c2ccccc2c2ccccc21)S(C)(=O)=O (configuration not stated)	3	-11	43	1	3	2	x
COC(=O)c1ccc(-c2sc3nc(N4CCOCC4)c4c(c3c2N)CC(C)(C)OC4)o1	-1	-4	102*	2	-2	0	-146
Cc1ccc(-n2c(C)cc3c2CC(C)(C)CC3=O)cc1C	0	7	105*	-1	1	3	38
O=C(Nc1ccccc1)Nc1cccc(Cl)c1Cl	4	3	15	0	1	-7	x
COc1cc(/C=C2/C(=O)c3cccc([N+](=O)[O-])c3C2=O)c(Br)cc1O	x	8	107*	1	x	-10	4
O=C(/C=C/c1ccc(Cl)cc1Cl)N(Cc1ccc(Cl)cc1)C1CCS(=O)(=O)C1 (configuration not stated)	1	-10	79*	8	-3	-3	x
Cc1ccc(Nc2nc(N)c([N+](=O)[O-])c(N3CCCC(C)C3)n2)cc1C (configuration not stated)	1	-18	101*	-6	3	-3	64
COc1ccc(S(=O)(=O)N2CCOCC2)cc1NC(=O)CCCSc1ccccc1	x	x	x	-6	x	-4	x
Cc1ccc2nc(N/N=C/c3ccccc3C#N)nc(-c3ccccc3)c2c1	2	-4	46	6	0	8	x
COc1cc(Cl)ccc1OC1(C)CCN(Cc2ccc(-c3ccccn3)cc2)C1 (configuration not stated)	x	x	x	x	x	5	x
Cc1ccc(S(=O)(=O)N2CCC(C(=O)OCC(=O)N3C(C)CCCC3C)CC2)cc1C (configuration not stated)	x	x	x	-8	x	3	x
O=C(Nc1ccccc1C(F)(F)F)c1cc(-c2cccc(O)c2)on1	2	-1	97*	-1	-1	1	-9
